Data from ChEMBL document CHEMBL1136789, “Synthesis and biological evaluation of new 2-(4,5-dihydro-1H-imidazol-2-yl)-3,4-dihydro-2H-1,4-benzoxazine derivatives” (J Med Chem, 2003).

Columns and labels:
[1] = In vitro alpha-1 adrenergic receptor binding affinity was determined on calf frontal cortex membrane preparation; assay type: tissue-based, Bos taurus
In short: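 Calf frontal cortex membranes (0.5 mg protein/mL) incubated 40 min at 25 °C with 0.5 nM [3H]prazosin in 50 mM phosphate buffer with 10 mM MgCl2. Competitors at 10^-9 to 10^-4 M. Nonspecific binding set with 10 µM phentolamine. Stopped by rapid vacuum filtration through glass fibre filters, then washed three times with ice-cold buffer. Ki reported.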

[2] = tested on: Rattus norvegicus; experiment: Effect at (25 mg/kg, ip) on heart rate in anesthetized spontaneously hypertensive rats; assay type: functional
In short: (§1)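 Adult male SHR anaesthetised with sodium pentobarbital 50 mg/kg ip, left carotid catheter filled with heparinised saline. BP and HR (HR from pulse pressure) stabilised ≥40 min before a single ip dose, n=6/group. Vehicle 0.5% carboxymethylcellulose in water, 2.5 mL/kg. Recorded over 90 min. Output is the maximal change in MAP (mmHg) and HR (bpm) from pre-dose baseline, also as %. Repeated-measures ANOVA with Dunnett's tests.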

[3] = tested on: Rattus norvegicus; experiment: Effect (25 mg/kg ip) on heart rate in anesthetized spontaneously hypertensive rats; assay type: functional; in short: as §1
[4] = tested on: Rattus norvegicus; experiment: Effect (25 mg/kg ip) on mean arterial blood pressure in anesthetized spontaneously hypertensive rats; assay type: functional; in short: as §1
[5] = In vitro alpha-2 adrenergic receptor binding affinity was determined on calf frontal cortex membrane preparation; assay type: tissue-based, Bos taurus
[6] = tested on: Rattus norvegicus; experiment: Effect after 10 mg/kg, po, on heart rate in conscious spontaneously hypertensive rats; assay type: functional
In short: (§2)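 Studied conscious 24 h after surgery. Dosed by oral gavage after ≥40 min stabilisation, n=6/group. Vehicle 0.5% carboxymethylcellulose, 5 mL/kg. MAP and HR recorded over 24 h. Output is the maximal change from baseline (mmHg, bpm, %). Repeated-measures ANOVA with Dunnett's tests.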

[7] = tested on: Rattus norvegicus; experiment: Effect after 30 mg/kg, po, on heart rate in conscious spontaneously hypertensive rats; assay type: functional; in short: as §2
[8] = tested on: Rattus norvegicus; experiment: Effect after 10 mg/kg, po, on mean arterial blood pressure in conscious spontaneously hypertensive rats; assay type: functional; in short: as §2
[9] = tested on: Rattus norvegicus; experiment: Effect after 30 mg/kg, po, on mean arterial blood pressure in conscious spontaneously hypertensive rats; assay type: functional; in short: as §2
[10] = target: imidazoline I2 binding site (Oryctolagus cuniculus); experiment: In vitro binding affinity determined against imidazoline receptor I-2 using rabbit kidney preparation
[11] = tested on: Rattus norvegicus; experiment: Effect after 100 mg/kg, po, on heart rate in conscious spontaneously hypertensive rats; assay type: functional; in short: as §2
[12] = tested on: Rattus norvegicus; experiment: Effect after 100 mg/kg, po, on mean arterial blood pressure in conscious spontaneously hypertensive rats; assay type: functional; in short: as §2

| Compound | Ki [1] | Max delta HR [2] | Variation [3] | Max delta MAP [4] | Variation [4] | Ki [5] | Max delta HR [6] | Variation [6] | Max delta HR [7] | Variation [7] | Max delta MAP [8] | Variation [8] | Max delta MAP [9] | Variation [9] | Ki [10] | Max delta HR [11] | Variation [11] | Max delta MAP [12] | Variation [12] |
| --- | --- | --- | --- | --- | --- | --- | --- | --- | --- | --- | --- | --- | --- | --- | --- | --- | --- | --- | --- |
| CN1CC(C2=NCCN2)Oc2c1ccc1ccccc21 (stereo unspecified) | > 10 µM | -80 beats min-1 | -24% | -14 mmHg | -8% |  |  |  |  |  |  |  |  |  |  |  |  |  |  |
| c1cc2c3c(c1)OC(C1=NCCN1)CN3CC2 (stereo unspecified) | > 10 µM | -103 beats min-1 | -25% | -56 mmHg | -30% | 0.0286 µM | -50 beats min-1 | -14% | -94 beats min-1 | -27% | -19 mmHg | -10% | -48 mmHg | -25% |  |  |  |  |  |
| COc1ccc2c(c1)N(C)CC(C1=NCCN1)O2 (stereo unspecified) | > 10 µM | -54 beats min-1 | -18% | -14 mmHg | -8% | 0.287 µM |  |  |  |  |  |  |  |  |  |  |  |  |  |
| c1ccc(CN2CC(C3=NCCN3)Oc3ccccc32)cc1 (stereo unspecified) | 3.5 µM | -21 beats min-1 | -7% | -4 mmHg | -2% | 1.3 µM |  |  |  |  |  |  |  |  | 1.6 µM |  |  |  |  |
| c1cc2c3c(c1)OC(C1=NCCN1)CN3CCC2 (stereo unspecified) | 0.71 µM | -77 beats min-1 | -24% | -34 mmHg | -20% | 0.34 µM |  |  |  |  |  |  |  |  |  |  |  |  |  |
| Cc1ccc2c3c1CCCN3CC(C1=NCCN1)O2 (stereo unspecified) | > 10 µM | -79 beats min-1 | -25% | -17 mmHg | -9% | 0.23 µM |  |  |  |  |  |  |  |  |  |  |  |  |  |
| COc1cc(=O)n2c3c(cccc13)OC(C1=NCCN1)C2 (stereo unspecified) | > 10 µM | 13 beats min-1 | 4% | -9 mmHg | -5% | 13 µM |  |  |  |  |  |  |  |  |  |  |  |  |  |
| Cc1ccc2c(c1)OC(C1=NCCN1)CN2C (stereo unspecified) | 1 µM | -60 beats min-1 | -19% | -34 mmHg | -20% | 0.03 µM |  |  |  |  |  |  |  |  |  |  |  |  |  |
| CN1CC(C)(C2=NCCN2)Oc2ccccc21 (stereo unspecified) | > 1 µM | -37 beats min-1 | -11% | -17 mmHg | -9% | > 1 µM |  |  |  |  |  |  |  |  |  |  |  |  |  |
| CN1CC(C2=NCCN2)Oc2cc3c(cc21)CCCC3 (stereo unspecified) | > 10 µM | -53 beats min-1 | -17% | -15 mmHg | -9% | 0.098 µM |  |  |  |  |  |  |  |  |  |  |  |  |  |
| CN1CC(C2=NCCN2)Oc2ccc(Cl)cc21 (stereo unspecified) | 1.46 µM | -96 beats min-1 | -32% | -53 mmHg | -28% | 0.0525 µM |  |  | -40 beats min-1 | 11% |  |  | -47 mmHg | -24% |  |  |  |  |  |
| CCOCc1ccc2c(c1)N(C)CC(C1=NCCN1)O2 (stereo unspecified) | > 10 µM |  |  |  |  | > 1 µM |  |  |  |  |  |  |  |  |  |  |  |  |  |
| CN1CC(C2=NCCN2)Oc2ccc(C(F)(F)F)cc21 (stereo unspecified) | > 10 µM | -134 beats min-1 | -43% | -32 mmHg | -18% | 0.263 µM |  |  |  |  |  |  |  |  |  |  |  |  |  |
| Cc1cccc2c1N(C)CC(C1=NCCN1)O2 (stereo unspecified) | 4.74 µM | -52 beats min-1 | -16% | 47 mmHg | 23% | 0.145 µM |  |  |  |  |  |  |  |  |  |  |  |  |  |
| Cc1ccc2c(c1)N(C)CC(C1=NCCN1)O2 (stereo unspecified) | > 1 µM | -127 beats min-1 | -37% | -32 mmHg | -175% | 0.07 µM | -11 beats min-1 | -3% | -32 beats min-1 | -10% | -18 mmHg | -10% | -43 mmHg | -23% | 0.00199 µM | -77 beats min-1 | -23% | -53 mmHg | -28% |
